Results: ChEMBL document CHEMBL1800033, “Refining the eosinophil cationic protein antibacterial pharmacophore by rational structure minimization” (J Med Chem, 2011)
≈ marks a conversion by molar mass, not a printed value. Blank lines part the entries; values can stand above or below the compound they belong to. Calls of active or inactive are those of the source. The rule behind the calls is not given here. Where a SMILES comes first, the peptide text is derived from it. [ ]: non-standard residue; d: D form. Ahx = NCCCCCC(=O)O

Columns and labels:
[1] = test system: Enterococcus faecium; test: Bactericidal activity against Enterococcus faecium ATCC 19434 after over night incubation; assay type: functional; details: read-out: MIC100
In short: (§1)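 Overnight LB cultures (37 °C) diluted to about 5 × 10^5 CFU/mL; peptides in 10 mM sodium phosphate pH 7.5, serially diluted 10 to 0.2 μM, incubated with bacteria 4 h, then plated and grown overnight at 37 °C; MIC from two independent experiments, triplicate per concentration.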

[2] = test system: Lipopolysaccharide (LPS); test: Displacement of BODIPY TR cadaverine from Escherichia coli serotype 0111:B4 lipopolysaccharide by fluorescent displacement assay
In short: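 Bodipy TR cadaverine displacement: protein or peptide aliquots added to a stirred mix of LPS (10 μg/mL) and probe (10 μM) in 5 mM Hepes pH 7.5; fluorescence followed, effective displacement value (ED50) calculated.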

[3] = test system: Staphylococcus aureus; test: Bactericidal activity against Staphylococcus aureus ATCC 502A after over night incubation; assay type: functional; details: read-out: MIC100; in short: as §1
[4] = test system: Acinetobacter baumannii; test: Bactericidal activity against Acinetobacter baumannii ATCC 15308 after over night incubation; assay type: functional; details: read-out: MIC100; in short: as §1
[5] = Toxicity in human RBC assessed as hemolytic activity after 4 hrs; assay type: cell-based, Erythrocyte; details: human red blood cells (RBC)
In short: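 Fresh human RBCs washed thrice in PBS (35 mM phosphate, 0.15 M NaCl, pH 7.4), 2 × 10^7 cells/mL, incubated with peptide 4 h at 37 °C; supernatant A570 read, 100% lysis set by 10 s sonication; HC50 from sigmoidal fit.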

[6] = Induction of membrane damage in DOPC/DOPG large unilamellar vesicles model after 1 hr by leakage fluorescence assay; assay type: physicochemical; details: read-out: ED50 (the source's name)
[7] = test system: Micrococcus luteus; test: Bactericidal activity against Micrococcus luteus ATCC 7468 after over night incubation; assay type: functional; details: read-out: MIC100; in short: as §1
[8] = test system: Pseudomonas sp.; test: Bactericidal activity against Pseudomonas sp. ATCC 15915 after over night incubation; assay type: functional; details: read-out: MIC100; in short: as §1
[9] = test system: Escherichia coli; test: Bactericidal activity against Escherichia coli BL2 after over night incubation; assay type: functional; details: read-out: MIC100; in short: as §1
[10] = test system: Escherichia coli; test: Antibacterial activity against Escherichia coli assessed as concentration required to cause minimum agglutination behavior after overnight incubation; assay type: functional
In short: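 E. coli grown at 37 °C to mid-exponential phase (OD600 0.6), pelleted, resuspended in Tris-HCl, 0.15 M NaCl, pH 7.5 to A600 of 10; suspension incubated with peptide at 0.1–10 μM, 25 °C overnight; agglutination scored by visual inspection, reported as minimal agglutinating concentration.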

[11] = test system: Lipopolysaccharide (LPS); test: Displacement of BODIPY TR cadaverine from Escherichia coli serotype 0111:B4 lipopolysaccharide at <10 uM by fluorescent displacement assay
[12] = Induction of membrane damage in DOPC/DOPG large unilamellar vesicles model at <10 uM after 1 hr by leakage fluorescence assay; assay type: physicochemical

ED50 [2]: 6130 nM
Compound: H-ISLNPPRSTIAMRAINNYRWRSKNQNTFLR-OH
MIC [1]: 3.5 µM
MIC [3]: 1.5 µM
MIC [4]: 3.5 µM
HC50 at 4 h [5]: 10.5 µM
EC50 [6]: 760 nM
MIC [7]: 3.5 µM
MIC [8]: 1.5 µM
MIC [9]: 1.5 µM

ED50 [2]: 1600 nM
Compound: CC[C@H](C)[C@H](NC(=O)[C@H](C)NC(=O)[C@H](CCCNC(=N)N)NC(=O)[C@H](CCSC)NC(=O)[C@H](C)NC(=O)[C@@H](NC(=O)[C@@H](NC(=O)[C@H](CO)NC(=O)CCCCCNC(=O)[C@H](CO)NC(=O)[C@@H](NC(=O)[C@H](Cc1cnc[nH]1)NC(=O)[C@H](CCC(N)=O)NC(=O)[C@@H](NC(=O)[C@H](C)NC(=O)[C@H](Cc1ccccc1)NC(=O)[C@H](Cc1c[nH]c2ccccc12)NC(=O)[C@H](CCC(N)=O)NC(=O)[C@H](C)NC(=O)[C@H](CCCNC(=N)N)NC(=O)[C@@H](N)[C@@H](C)O)[C@@H](C)CC)[C@@H](C)CC)[C@@H](C)O)[C@@H](C)CC)C(=O)N[C@@H](CC(N)=O)C(=O)N[C@@H](CC(N)=O)C(=O)N[C@@H](Cc1ccc(O)cc1)C(=O)N[C@@H](CCCNC(=N)N)C(=O)N[C@@H](Cc1c[nH]c2ccccc12)C(=O)N[C@@H](CCCNC(=N)N)C(=O)O (H-TRAQWFAIQHIS[Ahx]STIAMRAINNYRWR-OH)
MIC [1]: 1.5 µM (≈ 4.96 µg/mL)
Activity [10]: <1 µM
MIC [3]: 0.87 µM (≈ 2.88 µg/mL)
MIC [4]: 0.88 µM (≈ 2.91 µg/mL)
HC50 at 4 h [5]: 7.3 µM
EC50 [6]: 820 nM
MIC [7]: 1.5 µM (≈ 4.96 µg/mL)
MIC [8]: 1.5 µM (≈ 4.96 µg/mL)
MIC [9]: 0.6 µM (≈ 1.98 µg/mL)

Activity [11]: inactive
Compound: H-RPPQFTRAQWFAIQHISLN-OH
MIC [1]: > 10 µM
MIC [3]: > 10 µM
MIC [4]: > 10 µM
HC50 at 4 h [5]: 11.2 µM
MIC [7]: > 10 µM
MIC [8]: > 10 µM
Activity [12]: Not Active
MIC [9]: > 10 µM

ED50 [2]: 1520 nM
Compound: H-TIAMRAINNYRWRSKNQNTFLR-OH
MIC [1]: 7 µM
MIC [3]: 1.5 µM
MIC [4]: 1.1 µM
HC50 at 4 h [5]: 18.7 µM
EC50 [6]: 1250 nM
MIC [7]: 7 µM
MIC [8]: 7 µM
MIC [9]: 7 µM

ED50 [2]: 2430 nM
Compound: H-AQWFAIQHISLNPPRSTIAMRAINNYRWR-OH
MIC [1]: 1.5 µM
Activity [10]: <1 µM
MIC [3]: 0.7 µM
MIC [4]: 1.5 µM
HC50 at 4 h [5]: 10.3 µM
EC50 [6]: 740 nM
MIC [7]: 3.5 µM
MIC [8]: 3.5 µM
MIC [9]: 1.5 µM

ED50 [2]: 1950 nM
Compound: CC[C@H](C)[C@H](NC(=O)[C@H](C)NC(=O)[C@H](Cc1ccccc1)NC(=O)[C@H](Cc1c[nH]c2ccccc12)NC(=O)[C@H](CCC(N)=O)NC(=O)[C@H](C)N)C(=O)N[C@@H](CCC(N)=O)C(=O)N[C@@H](Cc1cnc[nH]1)C(=O)NCCCCCC(=O)N[C@@H](CO)C(=O)N[C@H](C(=O)N[C@H](C(=O)N[C@@H](C)C(=O)N[C@@H](CCSC)C(=O)N[C@@H](CCCNC(=N)N)C(=O)N[C@@H](C)C(=O)N[C@H](C(=O)N[C@@H](CC(N)=O)C(=O)N[C@@H](CC(N)=O)C(=O)N[C@@H](Cc1ccc(O)cc1)C(=O)N[C@@H](CCCNC(=N)N)C(=O)N[C@@H](Cc1c[nH]c2ccccc12)C(=O)N[C@@H](CCCNC(=N)N)C(=O)O)[C@@H](C)CC)[C@@H](C)CC)[C@@H](C)O (H-AQWFAIQH[Ahx]STIAMRAINNYRWR-OH)
MIC [1]: > 10 µM
MIC [3]: 1.1 µM (≈ 3.13 µg/mL)
MIC [4]: 7 µM (≈ 19.9 µg/mL)
HC50 at 4 h [5]: 14.4 µM
EC50 [6]: 1630 nM
MIC [7]: > 10 µM
MIC [8]: 3.5 µM (≈ 9.97 µg/mL)
MIC [9]: 1.5 µM (≈ 4.27 µg/mL)

ED50 [2]: 5130 nM
Compound: CC[C@H](C)[C@H](NC(=O)[C@H](C)NC(=O)[C@H](CCCNC(=N)N)NC(=O)[C@H](CCSC)NC(=O)[C@H](C)NC(=O)[C@@H](NC(=O)[C@@H](NC(=O)[C@H](CO)NC(=O)CCCCCNC(=O)[C@H](Cc1cnc[nH]1)NC(=O)[C@H](CCC(N)=O)NC(=O)[C@@H](NC(=O)[C@H](C)NC(=O)[C@H](Cc1ccccc1)NC(=O)[C@H](Cc1c[nH]c2ccccc12)NC(=O)[C@H](CCC(N)=O)NC(=O)[C@H](C)N)[C@@H](C)CC)[C@@H](C)O)[C@@H](C)CC)C(=O)N[C@@H](CC(N)=O)C(=O)O (H-AQWFAIQH[Ahx]STIAMRAIN-OH)
MIC [1]: > 10 µM
MIC [3]: > 10 µM
MIC [4]: > 10 µM
HC50 at 4 h [5]: 15.2 µM
MIC [7]: > 10 µM
MIC [8]: > 10 µM
Activity [12]: Not Active
MIC [9]: > 10 µM

Compound: CC[C@H](C)[C@H](NC(=O)CNC(=O)[C@@H](NC(=O)[C@H](CCCCN)NC(=O)[C@H](CCCCN)NC(=O)[C@H](Cc1ccccc1)NC(=O)[C@H](CC(C)C)NC(=O)[C@H](CCCCN)NC(=O)[C@H](Cc1c[nH]c2ccccc12)NC(=O)[C@@H](N)CCCCN)[C@@H](C)CC)C(=O)NCC(=O)N[C@@H](C)C(=O)N[C@H](C(=O)N[C@@H](CC(C)C)C(=O)N[C@@H](CCCCN)C(=O)N[C@H](C(=O)N[C@@H](CC(C)C)C(=O)N[C@H](C(=O)N[C@H](C(=O)NCC(=O)N[C@@H](CC(C)C)C(=O)N1CCC[C@H]1C(=O)N[C@@H](C)C(=O)N[C@@H](CC(C)C)C(=O)N[C@H](C(=O)N[C@@H](CO)C(=O)O)[C@@H](C)CC)[C@@H](C)O)[C@@H](C)O)C(C)C)C(C)C
MIC [1]: 1.5 µM (≈ 4.19 µg/mL)
MIC [3]: 0.4 µM (≈ 1.12 µg/mL)
MIC [4]: 0.88 µM (≈ 2.46 µg/mL)
HC50 at 4 h [5]: 7.8 µM
MIC [7]: 1.5 µM (≈ 4.19 µg/mL)
MIC [8]: 0.6 µM (≈ 1.68 µg/mL)
MIC [9]: 1.1 µM (≈ 3.08 µg/mL)

ED50 [2]: 1580 nM
Compound: H-AQWFAIQHISLNPPRSTIAMRAINNYRWRSKNQNTFLR-OH
MIC [1]: 1.5 µM
Activity [10]: <1 µM
MIC [3]: 0.7 µM
MIC [4]: 0.88 µM
HC50 at 4 h [5]: 10.5 µM
EC50 [6]: 400 nM
MIC [7]: 1.5 µM
MIC [8]: 1.5 µM
MIC [9]: 0.45 µM
